Measured values taken from publication PMC8026699 (Cancer research, 2021).
Values after ≈ are worked out from the molar mass of the structure shown.

How the values were obtained:
BT474 tumors = assay: BT474 tumor xenograft growth; type: in vivo, mouse; conditions: BT474, 100 mpk daily IP
Outline: (§1)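 Female NSG mice, 5–6 weeks old, received subcutaneous PBS:Matrigel grafts: BT474 at 1×10^6 (with a 60-day 17β-estradiol pellet at the neck), MDA-MB-468 at 5×10^6, or WHIM12 PDX cells at 2×10^6. Once tumors established, mice were randomized to daily IP or oral gavage. Arms: vehicle (10% DMSO, 20% solutol, 70% water with 0.5% Tween20) or 100 mg/kg test compound. Calipers thrice weekly; volume (L × W²)/2.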

WHIM12 tumors = assay: WHIM12 PDX tumor growth; type: in vivo, mouse; conditions: WHIM12 (ACSS2 low), 100 mpk daily PO
Outline: as §1

Brpkp110 tumors = assay: Brpkp110 tumor growth in NSG mice; type: in vivo, mouse
Outline: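 Brpkp110 cells (5×10^5 in PBS:Matrigel) implanted subcutaneously in 5–6-week-old female NSG mice, then randomized. Daily dosing: vehicle (10% DMSO, 20% solutol, 70% water with 0.5% Tween20) or 100 mg/kg test compound. Volume (L × W²)/2 from calipers thrice weekly. Resected tumors: formalin-fixed, paraffin-embedded, citrate steam retrieval, H2O2 block, Ki67 antibody, DAB with hematoxylin counterstain.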

[1] = test system: cytosolic AcCoA metabolism (UDP-GlcNAc); assay: 13C2-acetate labeling of UDP-GlcNAc in cells; type: cell-based
Outline: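 Cells grown 24 h in serum-like modified Eagle's medium (SMEM) with 0.1 mM uniformly labeled 13C2-acetate. Conditions were normoxia with 10% dialyzed FBS (N10) or 1% O2 hypoxia with 1% dialyzed FBS (H1). Vehicle or test compound present. Cells washed in ice-cold PBS and extracted with methanol/acetonitrile/water (5:3:2) at 4°C for 5 min. Cleared extracts analysed by HILIC LC-MS on a Q Exactive HF-X.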

Brpkp110 cells [2] = assay: 13C6-glucose dependent palmitate synthesis in Brpkp110 cells; type: cell-based, mouse; conditions: Brpkp110, normoxia, 10% dialyzed FBS
Outline: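 Cells grown 4 h under normoxia in SMEM with 10% dialyzed FBS and 5.5 mM uniformly labeled 13C6-glucose. Lipids extracted with methanol/chloroform/PBS and saponified in 0.3 M KOH in 90% methanol at 70°C for 1 h. Fatty acids recovered into hexane and palmitate labeling measured by C18 reverse-phase LC-MS.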

BT474 cells = assay: Growth of BT474 cells; type: cell-based, human; conditions: BT474, 10 μM, 72 hours, H1 conditions, 200 μM sodium acetate
recombinant human ACSS2 = recombinant human ACSS2 (Homo sapiens, UniProt Q9NR19); assay: TranScreener AMP biochemical assay of ACSS2 activity; conditions: ratio of IC50 values
Chain of recombinant human ACSS2 (Q9NR19 whole entry): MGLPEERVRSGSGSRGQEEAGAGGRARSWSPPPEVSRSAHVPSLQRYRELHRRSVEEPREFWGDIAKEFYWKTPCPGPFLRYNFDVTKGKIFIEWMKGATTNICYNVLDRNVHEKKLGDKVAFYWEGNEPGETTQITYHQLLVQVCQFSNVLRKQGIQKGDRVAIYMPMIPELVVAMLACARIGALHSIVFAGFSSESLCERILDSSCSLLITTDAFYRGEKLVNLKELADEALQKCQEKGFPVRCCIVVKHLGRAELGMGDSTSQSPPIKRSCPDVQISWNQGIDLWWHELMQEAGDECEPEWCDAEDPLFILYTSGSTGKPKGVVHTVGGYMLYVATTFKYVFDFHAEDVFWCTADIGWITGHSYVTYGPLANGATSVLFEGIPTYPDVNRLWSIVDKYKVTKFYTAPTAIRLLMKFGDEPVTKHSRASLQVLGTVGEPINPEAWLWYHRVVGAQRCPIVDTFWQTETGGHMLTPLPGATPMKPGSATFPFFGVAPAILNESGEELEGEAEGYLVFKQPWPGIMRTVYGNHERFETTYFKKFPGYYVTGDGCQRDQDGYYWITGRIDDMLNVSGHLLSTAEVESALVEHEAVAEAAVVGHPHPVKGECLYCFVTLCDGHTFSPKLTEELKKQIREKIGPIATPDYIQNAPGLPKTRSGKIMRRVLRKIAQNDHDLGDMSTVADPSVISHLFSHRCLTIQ
Outline: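 Recombinant human ACSS2 at 3 nM in 30 mM HEPES pH 7.4, 140 mM NaCl, 2 mM MgCl2, 2 mM DTT, 0.005% Brij35. Test compound serially diluted in DMSO. Final substrates: 5 mM acetate, 50 μM ATP, 5 μM CoA; 120 min incubation. AMP detected by Tb-anti-AMP antibody/tracer TR-FRET after 30 min. Percent inhibition normalized to no-enzyme (100%) and DMSO (0%) wells; IC50 curves fitted from replicates.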

Brpkp110 cells [3] = assay: 13C2-acetate labeling of palmitate in Brpkp110 cells; type: cell-based, mouse; conditions: Brpkp110, N10 and H1, 24 hr, 100 μM 13C2-acetate
Outline: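 Cells labeled 24 h with 100 μM 13C2-acetate in SMEM under N10 (normoxia, 10% dialyzed FBS) or H1 (1% O2, 1% dialyzed FBS). Vehicle or test compound present; for BT474 in H1, a 10-fold dilution series. Lipids extracted with methanol/chloroform/PBS, saponified in 0.3 M KOH/90% methanol at 70°C for 1 h, then hexane-extracted. Palmitate labeling read by C18 reverse-phase LC-MS. n = 3, mean ± S.D.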

Water solubility in PBS = type: physicochemical; conditions: PBS buffer, pH 7.4
Outline: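 10 mg test compound in 1 mL PBS pH 7.4, sonicated 30 min, vortexed 30 min at low speed, then left 16–24 h at room temperature. Filtered (0.22 μm) and 10-fold serially diluted in triplicate in ACN:water (1:1). Internal standard added; LC-MS/MS quantitation against a five-standard calibration curve.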

[4] = Human liver microsomal stability; type: in vitro ADME; conditions: 0.5 μM compound, 0.5 mg/mL microsomes; compared with VY-3-249
Outline: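 Incubations: 0.5 μM compound, 0.5 mg/mL liver microsomes, NADPH-regenerating system, potassium phosphate pH 7.4. Timed aliquots quenched in acetonitrile with internal standard; no-cofactor controls run. LC-MS/MS analyte/internal-standard peak-area ratios. Elimination constant fitted by nonlinear regression; t1/2 from k = 0.693/t1/2. CLint scaled with 48 (mouse) or 39.7 (human) mg protein/g liver. n = 1.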

- potency relative to VY-3-249 (recombinant human ACSS2): ~30 fold
- solubility (Water solubility in PBS): 21.7 µM (≈ 9.32 µg/mL)
- stability in human liver microsomal assay [4]: superior stability
Compound: CCn1c(C(O)(c2ccccc2)c2ccccc2)nc2ccc(C(=O)NC[C@@H](C)O)cc21 [VY-3-135, (R)-1-ethyl-2-(hydroxydiphenylmethyl)-N-(2-hydroxypropyl)-1H-benzo[d]imidazole-6-carboxamide]
- tumor regression by the end of the regimen (BT474 tumors; n = 5 mice per group): two of the tumors in VY-3-135 treated group were not palpable by the end of the regimen, with one tumor fully regressing
- tumor growth (BT474 tumors; two weeks of treatment): completely abrogated tumor growth
- tumor growth (WHIM12 tumors): mostly ineffective
- tumor growth (Brpkp110 tumors; Brpkp110 (ACSS2 high), 100 mpk daily IP): marked inhibition
- Ki67 staining of tumors (proliferation) (Brpkp110 tumors; Brpkp110 tumors): less proliferative
- incorporation of 13C2-acetate into UDP-GlcNAc [1]: blocked incorporation
- 13C6-glucose dependent palmitate synthesis (Brpkp110 cells [2]): did not affect
- cell growth (BT474 cells): modest growth inhibition
- acetate dependent labeling of palmitate by 13C2-acetate (Brpkp110 cells [3]): efficiently blocked
